Screening results (PubChem)
Rows were chosen to be rich in hits. Some 3.8% of all compounds tested hit in one or more screens of this group.
KCNK3 block: human KCNK3 channel inhibition, primary screen. AID 602410. hit rate 0.84% among 340,000. CHO-KCNK3 thallium flux, FluxOR fluorescence; hits give low values. B-score at 10 µM;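 active means B-score under library mean minus 4 SD, starting fluorescence ratio at most library mean plus 5 SD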;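 further: more negative B-score means stronger inhibition of thallium flux through KCNK3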
Kir21 inh: blocks the mouse Kir2.1 inward-rectifier potassium channel; HEK293-Kir2.1, FluxOR thallium flux fluorescence; hits give low values; P35561; AID 1672; hit rate 0.85% among 310,000; B-score at 10 µM;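 active means fluorescence ratio B-score at or below minus 3 SD of library scores, with starting-brightness B-score within 2 SD, cut at about -4.2 in these data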;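 further: channel flux triggered by added potassium and thallium sulfate stimulus; B-score of peak minus minimum fluorescence over baseline after thallium stimulus; more negative B-score means stronger Kir2.1 block with less thallium influx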
KCNK9 block: blocks the human KCNK9 two-pore domain potassium channel; HEK293 KCNK9, FluxOR thallium flux fluorescence; hits give low values; B-score at 10 µM; hit rate 1.2% among 310,000; Q9NPC2;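 active means ratio B-score over 3 SD below the library mean, with starting fluorescence within 5 SD of its mean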;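 further: negative B-score means less thallium flux so channel inhibition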
KCNQ1 inh: blocks the human KCNQ1 potassium channel. hit rate 1.3% among 310,000. B-score at 10 µM. P51787. CHO-K1 KCNQ1, FluxOR thallium flux fluorescence; hits give high values;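 active means compounds whose thallium flux B-score, printed positive for inhibition, exceeds three library SD while starting fluorescence stays within three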;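 further: channel opened by potassium depolarization with thallium stimulus after 20 min compound exposure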
Target sequence (P51787 whole entry, looked up): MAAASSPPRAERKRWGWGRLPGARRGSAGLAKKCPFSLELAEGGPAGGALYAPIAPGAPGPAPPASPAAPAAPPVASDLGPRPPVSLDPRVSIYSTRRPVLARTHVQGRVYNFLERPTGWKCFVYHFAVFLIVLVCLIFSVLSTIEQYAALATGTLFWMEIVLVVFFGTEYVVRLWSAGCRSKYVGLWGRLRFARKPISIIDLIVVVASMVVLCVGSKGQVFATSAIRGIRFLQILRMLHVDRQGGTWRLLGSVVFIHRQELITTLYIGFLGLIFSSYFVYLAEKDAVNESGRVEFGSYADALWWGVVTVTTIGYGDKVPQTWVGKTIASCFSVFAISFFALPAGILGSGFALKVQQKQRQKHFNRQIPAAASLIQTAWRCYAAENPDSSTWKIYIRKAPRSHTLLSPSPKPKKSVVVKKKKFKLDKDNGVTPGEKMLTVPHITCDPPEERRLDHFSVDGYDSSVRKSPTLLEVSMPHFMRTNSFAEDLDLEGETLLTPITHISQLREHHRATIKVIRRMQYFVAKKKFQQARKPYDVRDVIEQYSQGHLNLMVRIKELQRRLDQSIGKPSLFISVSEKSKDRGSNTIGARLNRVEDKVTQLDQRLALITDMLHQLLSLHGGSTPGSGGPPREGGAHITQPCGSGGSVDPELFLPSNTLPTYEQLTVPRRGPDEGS
KCNQ1 pot: human KCNQ1 channel potentiation or activation; CHO-K1 KCNQ1, thallium flux FluxOR fluorescence; hits give high values; B-score at 10 µM; hit rate 0.35% among 310,000;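 active means fluorescence ratio B-score, a plate-corrected score, at least three library SD, with initial intensity B-score within 5 SD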
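Assay system: CHO-K1 cells stably expressing KCNQ1. Medium: assay buffer for compound exposure, DMSO matched across wells. Timing: 37 °C overnight plating, 90-min dark dye load, 20-min compound pretreatment. Signal: kinetic FluxOR fluorescence, 10 s baseline plus 110 s post-stimulus.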
hERG rescue: shields human hERG channel from block by proarrhythmic agents; activation (rescue from dofetilide block), less the hit threshold, % at 10 µM; CHO-hERG, FluxOR thallium flux, dofetilide IC70 present; Q12809; hit rate 0.51% among 310,000;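 active means activation above the mean of controls blocked by dofetilide plus 5 SD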;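 further: thallium influx through hERG after potassium depolarization seen as dye fluorescence rise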
An asterisk follows results filed as active.

For CCOc1c(Br)cc(CNC2CCCCCCC2)cc1OC the results were KCNK3 block inactive, Kir21 inh -4.3*, KCNK9 block inactive, KCNQ1 inh inactive, KCNQ1 pot inactive and hERG rescue -12.
For NC(=O)c1ccc(SCC(=O)OCC(=O)N2CCN(C(=O)c3ccco3)CC2)c([N+](=O)[O-])c1 the results were KCNK3 block inactive, Kir21 inh 1, KCNK9 block inactive, KCNQ1 inh inactive, KCNQ1 pot inactive and hERG rescue -3.
For CC(CCN1C(Nc2ccccc2)=NC[C@@H]1Cc1ccccc1)c1ccccc1 (some centres undefined) the results were KCNK3 block inactive, Kir21 inh -7.2*, KCNK9 block inactive, KCNQ1 inh inactive, KCNQ1 pot inactive and hERG rescue -12.
For COc1cc(C(=O)CCN2CCC(c3ccccc3)C2)cc(OC)c1OC (centres undefined) the results were KCNK3 block inactive, Kir21 inh -1.3, KCNK9 block inactive, KCNQ1 inh inactive, KCNQ1 pot 11* and hERG rescue -15.
O=C(Nc1ccccc1)NC1CC2CCC(C1)N2Cc1nnnn1Cc1ccc2c(c1)OCO2 (centres undefined) was read as KCNK3 block inactive, Kir21 inh 0.13, KCNK9 block inactive, KCNQ1 inh inactive, KCNQ1 pot inactive and hERG rescue -13.
Screening COC(=O)N/N=C/c1cc(Br)ccc1O returned KCNK3 block inactive, Kir21 inh -0.16, KCNK9 block inactive, KCNQ1 inh inactive, KCNQ1 pot inactive and hERG rescue -3.
Cc1cc(=O)oc2cc(OC(=O)c3ccco3)ccc12 was read as KCNK3 block inactive, Kir21 inh -12*, KCNK9 block inactive, KCNQ1 inh inactive, KCNQ1 pot inactive and hERG rescue -5.
`CC1(C)CC(NC(=O)c2cccc(S(=O)(=O)N(Cc3ccccc3)c3ccccc3)c2)CC(C)(C)N1` gave KCNK3 block inactive, Kir21 inh -1.6, KCNK9 block inactive, KCNQ1 inh inactive, KCNQ1 pot inactive and hERG rescue -10.
Screening COc1ccc(C(C)=O)cc1CSc1nc(C)cc(C)n1 returned KCNK3 block inactive, Kir21 inh 0.47, KCNK9 block inactive, KCNQ1 inh inactive, KCNQ1 pot inactive and hERG rescue -13.
For Cc1ccc(Nc2cc(C)c3ccc(O)cc3n2)cc1C the results were KCNK3 block inactive, Kir21 inh -5.1*, KCNK9 block inactive, KCNQ1 inh inactive, KCNQ1 pot inactive and hERG rescue -29.
`N#CCSc1nccc(/C=C/c2ccccc2)n1` gave KCNK3 block inactive, Kir21 inh -0.89, KCNK9 block inactive, KCNQ1 inh inactive, KCNQ1 pot inactive and hERG rescue -6.
`COc1cccc(CNC23CC4CC(CC(C4)C2)C3)c1OCc1ccccc1` gave KCNK3 block inactive, Kir21 inh -3.8, KCNK9 block inactive, KCNQ1 inh 6*, KCNQ1 pot inactive and hERG rescue -11.
`Cc1nc(N2CCN(c3ccccn3)CC2)c2c(C)c(C(=O)Nc3c(F)cc(F)cc3Br)sc2n1` gave KCNK3 block inactive, Kir21 inh -0.71, KCNK9 block inactive, KCNQ1 inh 6*, KCNQ1 pot inactive and hERG rescue -18.
Screening CCOC(=O)c1sc2nccc(N(C)C)c2c1N=CNOCc1c(F)cccc1Cl returned KCNK3 block inactive, Kir21 inh 0.6, KCNK9 block inactive, KCNQ1 inh 8*, KCNQ1 pot inactive and hERG rescue -6.
Screening COc1ccccc1-n1c(SCC(=O)c2ccc(O)cc2O)nc2cc([N+](=O)[O-])ccc21 returned KCNK3 block inactive, Kir21 inh -0.37, KCNK9 block inactive, KCNQ1 inh 6*, KCNQ1 pot inactive and hERG rescue -19.
`CCCCNCCOCCOc1ccc(Cl)cc1Br` gave KCNK3 block inactive, Kir21 inh -6.1*, KCNK9 block inactive, KCNQ1 inh inactive, KCNQ1 pot inactive and hERG rescue -10.
Screening CN(CC(=O)NCCc1ccccc1)CC(=O)Nc1cccc(F)c1 returned KCNK3 block inactive.
`OCCN1CCN(CCCN2c3ccccc3Sc3ccc(C(F)(F)F)cc32)CC1` gave KCNK3 block inactive, Kir21 inh -7.1*, KCNK9 block inactive, KCNQ1 inh inactive, KCNQ1 pot inactive and hERG rescue -22.
`CCCCc1cc(=O)oc2cc(OCc3nn[nH]n3)ccc12` gave KCNK3 block inactive, Kir21 inh 0, KCNK9 block inactive, KCNQ1 inh inactive, KCNQ1 pot inactive and hERG rescue -9.
COc1cc(NC(=O)c2ccccc2OCc2ccccc2)cc(OC)c1OC was read as KCNK3 block inactive, Kir21 inh -0.1, KCNK9 block inactive, KCNQ1 inh inactive, KCNQ1 pot inactive and hERG rescue 11*.
`COc1ccc(-n2cc(C(=O)c3cc(Cl)ccc3O)cc(C#N)c2=O)cc1` gave KCNK3 block inactive, Kir21 inh 0.5, KCNK9 block inactive, KCNQ1 inh 6*, KCNQ1 pot inactive and hERG rescue -3.
For CCSC1=C(C#N)C(c2cccs2)C(C(=O)OC)=C(C)N1 (centres undefined) the results were KCNK3 block inactive, Kir21 inh -4, KCNK9 block inactive, KCNQ1 inh inactive, KCNQ1 pot inactive and hERG rescue -3.
For Cc1cccc(CS(=O)(=O)c2nnc([C@H](Cc3ccccc3)NC(=O)OC(C)(C)C)o2)c1 the results were KCNK3 block inactive, Kir21 inh -8.1*, KCNK9 block inactive, KCNQ1 inh inactive, KCNQ1 pot inactive and hERG rescue -22.
O=C(Nc1nccs1)c1ccc(COc2ccccc2Br)o1 was read as KCNK3 block inactive, Kir21 inh -0.72, KCNK9 block -7.1*, KCNQ1 inh inactive, KCNQ1 pot inactive and hERG rescue -5.
Cc1cc(C(=O)Nn2c(-c3ccc(Br)cc3)nc3ccccc3c2=O)ccc1[N+](=O)[O-] was read as KCNK3 block inactive, Kir21 inh 0.93, KCNK9 block inactive, KCNQ1 inh 6*, KCNQ1 pot inactive and hERG rescue -10.
For CN1CCCc2cc3c(C(F)(F)F)cc(=O)oc3nc21 the results were KCNK3 block inactive, Kir21 inh -7.1, KCNK9 block inactive, KCNQ1 inh 11*, KCNQ1 pot inactive and hERG rescue -23.
Screening COC(=O)c1ccc(NS(=O)(=O)c2ccccc2)o1 returned KCNK3 block inactive, Kir21 inh 0.36, KCNK9 block inactive, KCNQ1 inh inactive, KCNQ1 pot inactive and hERG rescue -2.
CCOC(=O)c1ccc(-c2c(-c3ccc4c(c3)OCO4)noc2C)cc1F was read as KCNK3 block inactive, Kir21 inh 0.77, KCNK9 block inactive, KCNQ1 inh inactive, KCNQ1 pot inactive and hERG rescue -5.
